ChEMBL document CHEMBL1138633, “Synthesis and CYP24 inhibitory activity of 2-substituted-3,4-dihydro-2H-naphthalen-1-one (tetralone) derivatives” (Bioorg Med Chem Lett, 2004)

What follows are compounds tested against T1, 1,25-dihydroxyvitamin D(3) 24-hydroxylase, mitochondrial (Rattus norvegicus, UniProt Q09128) (assay: Inhibitory activity against 25-hydroxyvitamin D3 24-hydroxylase of rat kidney mitochondria).
T1 sequence (Q09128 whole entry): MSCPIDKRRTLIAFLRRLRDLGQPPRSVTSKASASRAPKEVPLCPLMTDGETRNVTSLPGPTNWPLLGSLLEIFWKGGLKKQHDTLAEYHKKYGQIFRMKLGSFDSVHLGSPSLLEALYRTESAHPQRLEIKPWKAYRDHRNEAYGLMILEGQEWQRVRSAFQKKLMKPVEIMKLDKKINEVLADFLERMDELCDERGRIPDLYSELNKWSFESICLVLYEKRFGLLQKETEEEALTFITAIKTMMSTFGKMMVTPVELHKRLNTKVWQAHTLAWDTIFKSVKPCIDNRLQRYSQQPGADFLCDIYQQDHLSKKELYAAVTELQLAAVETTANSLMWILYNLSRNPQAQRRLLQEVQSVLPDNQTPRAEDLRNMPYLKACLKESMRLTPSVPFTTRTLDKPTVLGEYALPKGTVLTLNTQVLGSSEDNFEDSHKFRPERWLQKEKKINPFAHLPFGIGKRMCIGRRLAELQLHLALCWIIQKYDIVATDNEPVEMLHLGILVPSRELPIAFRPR
How it was run: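 Substrate was [26,27-methyl-3H]-25-hydroxyvitamin D3, taken from a stock of labelled plus unlabelled 25 µM 25(OH)D3 holding 5 µCi/mL. It was incubated with NADPH and inhibitor at varying concentrations (in acetonitrile) in phosphate buffer pH 7.4, shaking at 37 °C for 30 min. Metabolites were extracted with ethyl acetate and analysed by HPLC with online radioactivity detection, quantified by peak area. Results are % inhibition relative to an acetonitrile control.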

SMILES | IC50 [µM]
O=C1c2ccc(O)cc2CCC1Cc1ccc(-c2ccccc2)cc1 (stereo not drawn) | > 20
COc1ccc2c(c1)CC/C(=C\c1cccc(N(C)C)c1)C2=O | > 100
O=C1/C(=C/c2ccc(-c3ccccc3)cc2)CCc2cc(O)ccc21 | > 100
O=C1/C(=C/c2ccc(O)cc2)CCc2cc(O)ccc21 | > 20
COc1ccc2c(c1)CC/C(=C\c1ccccc1C)C2=O | > 20
O=C1/C(=C/c2ccccc2-c2ccccc2)CCc2cc(O)ccc21 | > 100
COc1ccc2c(c1)CC/C(=C\c1cc(C(F)(F)F)ccc1C(F)(F)F)C2=O | > 100
CN(C)c1ccc(/C=C2\CCc3cc(O)ccc3C2=O)cc1 | > 100
COc1ccc2c(c1)CC/C(=C\c1ccc(O)cc1)C2=O | > 20
CC(=O)N1CCN(c2ccc(OC[C@H]3CO[C@](Cn4ccnc4)(c4ccc(Cl)cc4Cl)O3)cc2)CC1 [KETOCONAZOLE] | 20

Results, then the compound that gave them:

IC50 [µM] | SMILES
2.6 | COc1ccc2c(c1)CCC(Cc1ccc(O)cc1)C2 (stereo not drawn)
3.5 | COc1ccc2c(c1)CCC(Cc1ccc(O)cc1)C2=O (stereo not drawn)
4.5 | COc1ccc2c(c1)CCC(Cc1cc(C(F)(F)F)ccc1C(F)(F)F)C2=O (stereo not drawn)
8.9 | O=C1c2ccc(O)cc2CCC1Cc1ccc(O)cc1 (stereo not drawn)
2.1 | O=C1c2ccc(O)cc2CCC1Cc1ccccc1-c1ccccc1 (stereo not drawn)
18 | CN(C)c1ccc(CC2CCc3cc(O)ccc3C2=O)cc1 (stereo not drawn)
0.9 | COc1ccc2c(c1)CCC(Cc1ccccc1C)C2=O (stereo not drawn)
100 | COc1ccc2c(c1)CC/C(=C\c1ccccc1Br)C2=O
